# Data published in ChEMBL document CHEMBL5303300, “EUbOPEN Chemogenomics Library - Multiplex” (2023).
# Where “and” joins values, the source holds several entries; their conditions need not be identical. Identical values can stand only once.
# Tested on: Fibroblast
# Assay: Multiplex assay against human fibroblast
# Format: toxicity, cell-based
# Details: number of replicates 2
# How it was run: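 Phenotypes for tubulin, mitochondrial mass and membrane permeability are expressed as per cents of healthy-nucleus cells. Cells were stained live at seeding with Hoechst33342, BioTracker Green Microtubule Cytoskeleton Dye, MitoTracker Red and Annexin V Alexa Fluor 680, then imaged after compound addition on a CQ1 microscope at 37°C and 5% CO2. Machine-learning gating in CellPathfinder separated Hoechst high-intensity objects from normal cells, divided normal cells by nuclear state (healthy, pyknosed, fragmented) and divided pyknosed cells into mitotic or apoptotic.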
# [1] = 12 h, 1 µM, compound concentration 1 uM
# [2] = 12 h, 10 µM, compound concentration 10 uM
# [3] = 24 h, 1 µM, compound concentration 1 uM
# [4] = 24 h, 10 µM, compound concentration 10 uM
# [5] = 48 h, 1 µM, compound concentration 1 uM
# [6] = 48 h, 10 µM, compound concentration 10 uM
smiles,measurement,setting,value
CC(C)(C)c1cnc(CSc2cnc(NC(=O)C3CCNCC3)s2)o1 [BMS-387032],Population Apoptotic (%),[1],56% and 46%
same,Population Fragmented Nuclei (%),[1],8% and 6%
same,Population Healthy Nuclei (%),[1],60% and 72%
same,Population Hoechst High Intensity Objects (%),[1],0%
same,Population Membrane Permeable-Phenotype (%),[1],6% and 7%
same,Population Mitochondria Different-Phenotype (%),[1],0% and 2%
same,Population Mitotic Cells (%),[1],43% and 53%
same,Population Normal (%),[1],100%
same,Population Pyknosed Nuclei (%),[1],31% and 21%
same,Population Tubulin-Different-Phenotype (%),[1],15% and 16%
same,Total Cell Count,[1],96 and 204
same,Population Apoptotic (%),[2],46% and 38%
same,Population Fragmented Nuclei (%),[2],7% and 9%
same,Population Healthy Nuclei (%),[2],58% and 67%
same,Population Hoechst High Intensity Objects (%),[2],0%
same,Population Membrane Permeable-Phenotype (%),[2],3% and 6%
same,Population Mitochondria Different-Phenotype (%),[2],4% and 8%
same,Population Mitotic Cells (%),[2],53% and 61%
same,Population Normal (%),[2],100%
same,Population Pyknosed Nuclei (%),[2],33% and 23%
same,Population Tubulin-Different-Phenotype (%),[2],37% and 43%
same,Total Cell Count,[2],141 and 213
same,Population Apoptotic (%),[3],64% and 54%
same,Population Fragmented Nuclei (%),[3],12% and 10%
same,Population Healthy Nuclei (%),[3],61% and 63%
same,Population Hoechst High Intensity Objects (%),[3],0%
same,Population Membrane Permeable-Phenotype (%),[3],7% and 9%
same,Population Mitochondria Different-Phenotype (%),[3],0% and 1%
same,Population Mitotic Cells (%),[3],35% and 45%
same,Population Normal (%),[3],100%
same,Population Pyknosed Nuclei (%),[3],26%
same,Population Tubulin-Different-Phenotype (%),[3],21% and 18%
same,Total Cell Count,[3],106 and 208
same,Population Apoptotic (%),[4],52% and 71%
same,Population Fragmented Nuclei (%),[4],12% and 11%
same,Population Healthy Nuclei (%),[4],49% and 62%
same,Population Hoechst High Intensity Objects (%),[4],0%
same,Population Membrane Permeable-Phenotype (%),[4],6% and 7%
same,Population Mitochondria Different-Phenotype (%),[4],10% and 12%
same,Population Mitotic Cells (%),[4],47% and 28%
same,Population Normal (%),[4],100%
same,Population Pyknosed Nuclei (%),[4],37% and 26%
same,Population Tubulin-Different-Phenotype (%),[4],41% and 40%
same,Total Cell Count,[4],147 and 198
same,Population Apoptotic (%),[5],74% and 73%
same,Population Fragmented Nuclei (%),[5],12% and 14%
same,Population Healthy Nuclei (%),[5],49% and 52%
same,Population Hoechst High Intensity Objects (%),[5],0%
same,Population Membrane Permeable-Phenotype (%),[5],23% and 15%
same,Population Mitochondria Different-Phenotype (%),[5],2% and 0%
same,Population Mitotic Cells (%),[5],25% and 26%
same,Population Normal (%),[5],100%
same,Population Pyknosed Nuclei (%),[5],38% and 33%
same,Population Tubulin-Different-Phenotype (%),[5],33% and 30%
same,Total Cell Count,[5],183 and 115
same,Population Apoptotic (%),[6],64% and 73%
same,Population Fragmented Nuclei (%),[6],14% and 11%
same,Population Healthy Nuclei (%),[6],43% and 38%
same,Population Hoechst High Intensity Objects (%),[6],0%
same,Population Membrane Permeable-Phenotype (%),[6],10% and 22%
same,Population Mitochondria Different-Phenotype (%),[6],8% and 16%
same,Population Mitotic Cells (%),[6],35% and 26%
same,Population Normal (%),[6],100%
same,Population Pyknosed Nuclei (%),[6],41% and 49%
same,Population Tubulin-Different-Phenotype (%),[6],44% and 58%
same,Total Cell Count,[6],194 and 137
CS(=O)(=O)c1ccc(C(=O)Nc2ccc(F)c(COc3ccc(Br)cc3CNCCO)c2)c(Cl)c1.O=CO,Population Apoptotic (%),[1],41% and 39%
same,Population Healthy Nuclei (%),[1],69% and 66%
same,Population Mitotic Cells (%),[1],58% and 60%
same,Total Cell Count,[1],178 and 232
same,Population Apoptotic (%),[2],50% and 51%
same,Population Healthy Nuclei (%),[2],49%
same,Population Mitotic Cells (%),[2],50% and 48%
same,Population Pyknosed Nuclei (%),[2],35% and 30%
same,Total Cell Count,[2],220 and 252
same,Population Apoptotic (%),[3],63% and 46%
same,Population Healthy Nuclei (%),[3],68% and 56%
same,Population Mitotic Cells (%),[3],36% and 53%
same,Total Cell Count,[3],202 and 243
same,Population Apoptotic (%),[4],68% and 73%
same,Population Healthy Nuclei (%),[4],54% and 56%
same,Population Mitotic Cells (%),[4],31% and 26%
same,Population Pyknosed Nuclei (%),[4],27% and 22%
same,Total Cell Count,[4],219 and 283
same,Population Apoptotic (%),[5],54% and 68%
same,Population Healthy Nuclei (%),[5],71% and 72%
same,Population Mitotic Cells (%),[5],45% and 31%
same,Total Cell Count,[5],202 and 207
same,Population Apoptotic (%),[6],88% and 77%
same,Population Healthy Nuclei (%),[6],63% and 61%
same,Population Mitotic Cells (%),[6],11% and 22%
same,Population Pyknosed Nuclei (%),[6],22%
same,Total Cell Count,[6],200 and 244
Cc1ccc2c(N)c(C(=O)NC3CCc4cc(N5CC6CCC(C5)N6)ccc4C3)sc2n1.O=CO (stereo not given),Population Apoptotic (%),[1],50% and 54%
same,Population Fragmented Nuclei (%),[1],16%
same,Population Healthy Nuclei (%),[1],73% and 68%
same,Population Hoechst High Intensity Objects (%),[1],0% and 1%
same,Population Membrane Permeable-Phenotype (%),[1],2%
same,Population Mitochondria Different-Phenotype (%),[1],1% and 2%
same,Population Mitotic Cells (%),[1],50% and 45%
same,Population Normal (%),[1],99% and 98%
same,Population Pyknosed Nuclei (%),[1],10% and 15%
same,Population Tubulin-Different-Phenotype (%),[1],17% and 14%
same,Total Cell Count,[1],232 and 283
same,Population Apoptotic (%),[2],38% and 26%
same,Population Fragmented Nuclei (%),[2],16% and 24%
same,Population Healthy Nuclei (%),[2],53% and 55%
same,Population Hoechst High Intensity Objects (%),[2],3% and 5%
same,Population Membrane Permeable-Phenotype (%),[2],4% and 2%
same,Population Mitochondria Different-Phenotype (%),[2],3% and 1%
same,Population Mitotic Cells (%),[2],61% and 73%
same,Population Normal (%),[2],96% and 94%
same,Population Pyknosed Nuclei (%),[2],29% and 20%
same,Population Tubulin-Different-Phenotype (%),[2],23% and 22%
same,Total Cell Count,[2],238 and 259
same,Population Apoptotic (%),[3],46% and 52%
same,Population Fragmented Nuclei (%),[3],14%
same,Population Healthy Nuclei (%),[3],75% and 71%
same,Population Hoechst High Intensity Objects (%),[3],0%
same,Population Membrane Permeable-Phenotype (%),[3],2% and 1%
same,Population Mitochondria Different-Phenotype (%),[3],3% and 2%
same,Population Mitotic Cells (%),[3],53% and 47%
same,Population Normal (%),[3],100% and 99%
same,Population Pyknosed Nuclei (%),[3],10% and 14%
same,Population Tubulin-Different-Phenotype (%),[3],15% and 14%
same,Total Cell Count,[3],259 and 302
same,Population Apoptotic (%),[4],48% and 45%
same,Population Fragmented Nuclei (%),[4],18% and 23%
same,Population Healthy Nuclei (%),[4],42% and 48%
same,Population Hoechst High Intensity Objects (%),[4],7% and 6%
same,Population Membrane Permeable-Phenotype (%),[4],2% and 1%
same,Population Mitochondria Different-Phenotype (%),[4],13% and 8%
same,Population Mitotic Cells (%),[4],51% and 54%
same,Population Normal (%),[4],92% and 93%
same,Population Pyknosed Nuclei (%),[4],39% and 28%
same,Population Tubulin-Different-Phenotype (%),[4],23% and 15%
same,Total Cell Count,[4],228 and 250
same,Population Apoptotic (%),[5],56% and 60%
same,Population Fragmented Nuclei (%),[5],27% and 18%
same,Population Healthy Nuclei (%),[5],67% and 71%
same,Population Hoechst High Intensity Objects (%),[5],0%
same,Population Membrane Permeable-Phenotype (%),[5],1%
same,Population Mitochondria Different-Phenotype (%),[5],1% and 3%
same,Population Mitotic Cells (%),[5],43% and 40%
same,Population Normal (%),[5],99%
same,Population Pyknosed Nuclei (%),[5],5% and 10%
same,Population Tubulin-Different-Phenotype (%),[5],18% and 17%
same,Total Cell Count,[5],294 and 298
same,Population Apoptotic (%),[6],67% and 55%
same,Population Fragmented Nuclei (%),[6],20% and 22%
same,Population Healthy Nuclei (%),[6],29% and 36%
same,Population Hoechst High Intensity Objects (%),[6],11% and 10%
same,Population Membrane Permeable-Phenotype (%),[6],7% and 2%
same,Population Mitochondria Different-Phenotype (%),[6],21% and 16%
same,Population Mitotic Cells (%),[6],32% and 44%
same,Population Normal (%),[6],88% and 89%
same,Population Pyknosed Nuclei (%),[6],49% and 40%
same,Population Tubulin-Different-Phenotype (%),[6],25% and 15%
same,Total Cell Count,[6],194 and 215
CN(C)CCCNc1ccnc(Nc2cccc(Cl)c2)n1,Population Apoptotic (%),[1],13% and 30%
same,Population Fragmented Nuclei (%),[1],9% and 15%
same,Population Healthy Nuclei (%),[1],76% and 67%
same,Population Hoechst High Intensity Objects (%),[1],0%
same,Population Membrane Permeable-Phenotype (%),[1],4%
same,Population Mitochondria Different-Phenotype (%),[1],1%
same,Population Mitotic Cells (%),[1],86% and 70%
same,Population Normal (%),[1],99% and 100%
same,Population Pyknosed Nuclei (%),[1],14% and 16%
same,Population Tubulin-Different-Phenotype (%),[1],14% and 10%
same,Total Cell Count,[1],249 and 301
same,Population Apoptotic (%),[2],36% and 44%
same,Population Fragmented Nuclei (%),[2],23% and 18%
same,Population Healthy Nuclei (%),[2],65% and 70%
same,Population Hoechst High Intensity Objects (%),[2],0%
same,Population Membrane Permeable-Phenotype (%),[2],6% and 3%
same,Population Mitochondria Different-Phenotype (%),[2],2% and 1%
same,Population Mitotic Cells (%),[2],63% and 55%
same,Population Normal (%),[2],99%
same,Population Pyknosed Nuclei (%),[2],10% and 11%
same,Population Tubulin-Different-Phenotype (%),[2],32% and 19%
same,Total Cell Count,[2],277 and 316
same,Population Apoptotic (%),[3],35% and 40%
same,Population Fragmented Nuclei (%),[3],13% and 19%
same,Population Healthy Nuclei (%),[3],73% and 66%
same,Population Hoechst High Intensity Objects (%),[3],0%
same,Population Membrane Permeable-Phenotype (%),[3],4%
same,Population Mitochondria Different-Phenotype (%),[3],0% and 2%
same,Population Mitotic Cells (%),[3],64% and 59%
same,Population Normal (%),[3],100% and 99%
same,Population Pyknosed Nuclei (%),[3],13% and 14%
same,Population Tubulin-Different-Phenotype (%),[3],14% and 13%
same,Total Cell Count,[3],284 and 321
same,Population Apoptotic (%),[4],30% and 31%
same,Population Fragmented Nuclei (%),[4],18% and 13%
same,Population Healthy Nuclei (%),[4],61% and 66%
same,Population Hoechst High Intensity Objects (%),[4],1% and 2%
same,Population Membrane Permeable-Phenotype (%),[4],4% and 3%
same,Population Mitochondria Different-Phenotype (%),[4],3% and 0%
same,Population Mitotic Cells (%),[4],69% and 68%
same,Population Normal (%),[4],98% and 97%
same,Population Pyknosed Nuclei (%),[4],20% and 19%
same,Population Tubulin-Different-Phenotype (%),[4],32% and 17%
same,Total Cell Count,[4],319 and 392
same,Population Apoptotic (%),[5],56% and 66%
same,Population Fragmented Nuclei (%),[5],18% and 25%
same,Population Healthy Nuclei (%),[5],70% and 65%
same,Population Hoechst High Intensity Objects (%),[5],0%
same,Population Membrane Permeable-Phenotype (%),[5],3% and 1%
same,Population Mitochondria Different-Phenotype (%),[5],0%
same,Population Mitotic Cells (%),[5],43% and 33%
same,Population Normal (%),[5],99%
same,Population Pyknosed Nuclei (%),[5],10% and 9%
same,Population Tubulin-Different-Phenotype (%),[5],12% and 5%
same,Total Cell Count,[5],314 and 360
same,Population Apoptotic (%),[6],22% and 29%
same,Population Fragmented Nuclei (%),[6],17% and 16%
same,Population Healthy Nuclei (%),[6],66% and 70%
same,Population Hoechst High Intensity Objects (%),[6],6%
same,Population Membrane Permeable-Phenotype (%),[6],3% and 2%
same,Population Mitochondria Different-Phenotype (%),[6],2% and 0%
same,Population Mitotic Cells (%),[6],77% and 70%
same,Population Normal (%),[6],93%
same,Population Pyknosed Nuclei (%),[6],16% and 13%
same,Population Tubulin-Different-Phenotype (%),[6],33% and 16%
same,Total Cell Count,[6],391 and 463
